Measured values: ChEMBL document CHEMBL1137730, “Synthesis and antiparasitic and antifungal evaluation of 2'-arylsubstituted-1H,1'H-[2,5']bisbenzimidazolyl-5-carboxamidines” (Eur J Med Chem, 2009)
Converted amounts (≈) assume the structure as drawn.

Key:
Candida albicans = experiment: Antifungal activity against Candida albicans ATCC 10231 by macro-broth dilution method; assay type: functional
Method in brief: (§1)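 Macro-broth (tube) dilution; compounds and reference drugs dissolved in water or 40% DMSO-water as 400 µg/mL stock, brought to 100 µg/mL in the first tube by 4-fold dilution with culture medium and fungal suspension. Result reported as MIC.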

Pichia kudriavzevii = experiment: Antifungal activity against Candida krusei ATCC 6258 by macro-broth dilution method; assay type: functional; method in brief: as §1
[1] = system: Trypanosoma brucei rhodesiense; experiment: Antiparasitic activity against Trypanosoma brucei rhodesiense STIB900; assay type: functional, organism-based
L6 = experiment: Cytotoxicity against rat L6 cells by alamar blue assay; assay type: cell-based
Method in brief: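 Rat L-6 myoblasts in culture; viability read by Alamar Blue.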

Plasmodium falciparum = experiment: Antiparasitic activity against Plasmodium falciparum K1; assay type: functional, organism-based
Trypanosoma cruzi [2] = experiment: Antiparasitic activity against Trypanosoma cruzi Tulahuen C4 containing lacz gene at 0.81 ug/ml; assay type: functional; details: Tulahen C4
Leishmania donovani [3] = experiment: Antiparasitic activity against Leishmania donovani MHOM-ET/67/L82 at 4.85 ug/ml; assay type: functional
Trypanosoma cruzi [4] = experiment: Antiparasitic activity against Trypanosoma cruzi Tulahuen C4 containing lacz gene at 4.85 ug/ml; assay type: functional; details: Tulahen C4
Leishmania donovani [5] = experiment: Antiparasitic activity against Leishmania donovani MHOM-ET/67/L82 at 0.81 ug/ml; assay type: functional

| SMILES | MIC (Candida albicans) [µg/mL] | MIC (Pichia kudriavzevii) [µg/mL] | IC50 [1] [µg/mL] | IC50 (L6) [µg/mL] | IC50 (Plasmodium falciparum) [µg/mL] | inhibition at 0.81 µg/mL (Trypanosoma cruzi [2]) [%] | inhibition at 4.85 µg/mL (Leishmania donovani [3]) [%] | inhibition at 4.85 µg/mL (Trypanosoma cruzi [4]) [%] | inhibition at 0.81 µg/mL (Leishmania donovani [5]) [%] |
| --- | --- | --- | --- | --- | --- | --- | --- | --- | --- |
| OC(Cn1cncn1)(Cn1cncn1)c1ccc(F)cc1F [FLUCONAZOLE] | 0.78 (≈ 2.55 µM) | 25 (≈ 81.6 µM) | – | – | – | – | – | – | – |
| Nc1nc(N)nc(Nc2ccc([As]3SCC(CO)S3)cc2)n1 (stereo unspecified) [MELARSOPROL] | – | – | 0.003 | – | – | – | – | – | – |
| COc1ccc(-c2nc3ccc(-c4nc5cc(C(=N)N)ccc5[nH]4)cc3[nH]2)cc1 | > 100 | – | 0.009 (≈ 0.0235 µM) | 10 (≈ 26.1 µM) | 0.015 (≈ 0.0392 µM) | – | – | – | – |
| N=C(N)c1ccc2[nH]c(-c3ccc4nc(-c5ccc(OCc6ccccc6)c(OCc6ccccc6)c5)[nH]c4c3)nc2c1 | 25 (≈ 44.3 µM) | 50 (≈ 88.6 µM) | 1.06 (≈ 1.88 µM) | > 90 | 0.061 (≈ 0.108 µM) | ≤ 50 | ≤ 70 | ≤ 70 | ≤ 50 |
| COc1cc(OC)cc(-c2nc3ccc(-c4nc5cc(C(=N)N)ccc5[nH]4)cc3[nH]2)c1 | 50 (≈ 121 µM) | 50 (≈ 121 µM) | 0.59 (≈ 1.43 µM) | 25.5 (≈ 61.8 µM) | 0.017 (≈ 0.0412 µM) | ≤ 50 | ≤ 70 | ≤ 70 | ≤ 50 |
| CC(C)(C)c1ccc(-c2nc3ccc(-c4nc5cc(C(=N)N)ccc5[nH]4)cc3[nH]2)cc1 | 1.56 (≈ 3.82 µM) | 12.5 (≈ 30.6 µM) | 1.06 (≈ 2.59 µM) | 13 (≈ 31.8 µM) | 0.031 (≈ 0.0759 µM) | ≤ 50 | ≤ 70 | ≤ 70 | ≤ 50 |
| N=C(N)c1ccc2[nH]c(-c3ccc4nc(-c5cc(C(F)(F)F)ccc5Cl)[nH]c4c3)nc2c1 | – | – | – | 31.8 (≈ 69.9 µM) | 0.064 (≈ 0.141 µM) | ≤ 50 | ≤ 70 | ≤ 70 | ≤ 50 |
| N=C(N)c1ccc2[nH]c(-c3ccc4nc(-c5ccc(OCc6ccccc6)cc5)[nH]c4c3)nc2c1 | 12.5 (≈ 27.3 µM) | 25 (≈ 54.5 µM) | 0.81 (≈ 1.77 µM) | 17.4 (≈ 37.9 µM) | 0.017 (≈ 0.0371 µM) | ≤ 50 | ≤ 70 | ≤ 70 | ≤ 50 |
| CC(C)(C)c1cccc(-c2nc3ccc(-c4nc5cc(C(=N)N)ccc5[nH]4)cc3[nH]2)c1O | 3.12 (≈ 7.35 µM) | 6.25 (≈ 14.7 µM) | – | 13.4 (≈ 31.6 µM) | 0.211 (≈ 0.497 µM) | ≤ 50 | ≤ 70 | ≤ 70 | ≤ 50 |
| N=C(N)c1ccc2[nH]c(-c3ccc4nc(-c5ccccc5F)[nH]c4c3)nc2c1 | 12.5 (≈ 33.7 µM) | 12.5 (≈ 33.7 µM) | 0.08 (≈ 0.216 µM) | 26.8 (≈ 72.4 µM) | 0.007 (≈ 0.0189 µM) | ≤ 50 | ≤ 70 | ≤ 70 | ≤ 50 |
| N=C(N)c1ccc2[nH]c(-c3ccc4nc(-c5cccc6ccccc56)[nH]c4c3)nc2c1 | 0.78 (≈ 1.94 µM) | 12.5 (≈ 31.1 µM) | 0.48 (≈ 1.19 µM) | 8.72 (≈ 21.7 µM) | 0.016 (≈ 0.0398 µM) | ≤ 50 | ≤ 70 | ≤ 70 | ≤ 50 |
| N=C(N)c1ccc2[nH]c(-c3ccc4nc(-c5cc(C(F)(F)F)cc(C(F)(F)F)c5)[nH]c4c3)nc2c1 | 50 (≈ 102 µM) | 25 (≈ 51.2 µM) | – | 76.8 (≈ 157 µM) | 0.63 (≈ 1.29 µM) | ≤ 50 | ≤ 70 | ≤ 70 | ≤ 50 |
| N=C(N)c1ccc2[nH]c(-c3ccc4nc(-c5ccc(F)c(F)c5)[nH]c4c3)nc2c1 | 25 (≈ 64.4 µM) | 25 (≈ 64.4 µM) | 0.33 (≈ 0.85 µM) | 29.8 (≈ 76.7 µM) | 0.015 (≈ 0.0386 µM) | ≤ 50 | ≤ 70 | ≤ 70 | ≤ 50 |
| COc1ccc(-c2nc3ccc(-c4nc5cc(C(=N)N)ccc5[nH]4)cc3[nH]2)cc1OC | 25 (≈ 60.6 µM) | 25 (≈ 60.6 µM) | 0.06 (≈ 0.145 µM) | > 90 | 0.008 (≈ 0.0194 µM) | ≤ 50 | ≤ 70 | ≤ 70 | ≤ 50 |
| COc1cc(-c2nc3ccc(-c4nc5cc(C(=N)N)ccc5[nH]4)cc3[nH]2)ccc1OCc1ccccc1 | 25 (≈ 51.2 µM) | 50 (≈ 102 µM) | 0.57 (≈ 1.17 µM) | 19.8 (≈ 40.5 µM) | 0.023 (≈ 0.0471 µM) | ≤ 50 | ≤ 70 | ≤ 70 | ≤ 50 |
| N=C(N)c1ccc2[nH]c(-c3ccc4nc(-c5ccc(F)cc5)[nH]c4c3)nc2c1 | 25 (≈ 67.5 µM) | 12.5 (≈ 33.7 µM) | 0.04 (≈ 0.108 µM) | 2.48 (≈ 6.7 µM) | 0.01 (≈ 0.027 µM) | ≤ 50 | ≤ 70 | ≤ 70 | ≤ 50 |
| COc1ccc(Oc2ccc(-c3nc4ccc(-c5nc6cc(C(=N)N)ccc6[nH]5)cc4[nH]3)cc2)cc1OC | 3.12 (≈ 6.18 µM) | 6.25 (≈ 12.4 µM) | 0.036 (≈ 0.0714 µM) | 29.4 (≈ 58.3 µM) | 0.015 (≈ 0.0297 µM) | ≤ 50 | ≤ 70 | ≤ 70 | ≤ 50 |
| N=C(N)c1ccc2[nH]c(-c3ccc4nc(-c5ccc6ccccc6c5)[nH]c4c3)nc2c1 | 6.25 (≈ 15.5 µM) | 25 (≈ 62.1 µM) | 0.389 (≈ 0.967 µM) | 34.7 (≈ 86.2 µM) | 0.016 (≈ 0.0398 µM) | ≤ 50 | ≤ 70 | ≤ 70 | ≤ 50 |
| N=C(N)c1ccc2[nH]c(-c3ccc4nc(-c5ccc(O)cc5)[nH]c4c3)nc2c1 | 0.78 (≈ 2.12 µM) | – | 0.017 (≈ 0.0461 µM) | 4.2 (≈ 11.4 µM) | 0.013 (≈ 0.0353 µM) | – | – | – | – |
| N=C(N)c1ccc2[nH]c(-c3ccc4nc(-c5ccc(Oc6ccc(Cl)cc6)cc5)[nH]c4c3)nc2c1 | 25 (≈ 52.2 µM) | 25 (≈ 52.2 µM) | 0.708 (≈ 1.48 µM) | 46 (≈ 96 µM) | 0.028 (≈ 0.0585 µM) | ≤ 50 | ≤ 70 | ≤ 70 | ≤ 50 |
| N=C(N)c1ccc2[nH]c(-c3ccc4nc(-c5ccccc5Oc5ccc(Cl)cc5)[nH]c4c3)nc2c1 | 50 (≈ 104 µM) | 50 (≈ 104 µM) | – | > 90 | 0.193 (≈ 0.403 µM) | ≤ 50 | ≤ 70 | ≤ 70 | ≤ 50 |
| N=C(N)c1ccc2[nH]c(-c3ccc4nc(-c5cc(F)ccc5Oc5ccc(Cl)cc5)[nH]c4c3)nc2c1 | 50 (≈ 101 µM) | 50 (≈ 101 µM) | – | > 90 | 0.634 (≈ 1.28 µM) | ≤ 50 | ≤ 70 | ≤ 70 | ≤ 50 |
